Reference: ChEMBL document CHEMBL5058577, “EUbOPEN Chemogenomics Library 2 (Multiplex)” (2022)

Tested on: HEK-293T
Assay: Multiplex assay against HEK293T
Assay type: toxicity, cell-based
Conditions: human
Summary of the method: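 With compound added, live cells were imaged on a CQ1 microscope at 37°C and 5% CO2; staining with Hoechst33342, BioTracker Green Microtubule Cytoskeleton Dye, MitoTracker Red and Annexin V Alexa Fluor 680 had been done at seeding. The CellPathfinder machine-learning gating scheme split cells into Hoechst high-intensity objects or normal cells, normal cells into healthy, pyknosed or fragmented nuclei, and pyknosed cells into mitotic or apoptotic. The tubulin, mitochondrial-mass and membrane-permeability phenotypes are per cents of healthy-nucleus cells.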

[1] = 12 h, 1 µM, compound concentration 1 uM, replicate 1
[2] = 12 h, 1 µM, compound concentration 1 uM, replicate 2
[3] = 12 h, 10 µM, compound concentration 10 uM, replicate 1
[4] = 12 h, 10 µM, compound concentration 10 uM, replicate 2
[5] = 24 h, 1 µM, compound concentration 1 uM, replicate 1
[6] = 24 h, 1 µM, compound concentration 1 uM, replicate 2
[7] = 24 h, 10 µM, compound concentration 10 uM, replicate 1
[8] = 24 h, 10 µM, compound concentration 10 uM, replicate 2
[9] = 48 h, 1 µM, compound concentration 1 uM, replicate 1
[10] = 48 h, 1 µM, compound concentration 1 uM, replicate 2
[11] = 48 h, 10 µM, compound concentration 10 uM, replicate 1
[12] = 48 h, 10 µM, compound concentration 10 uM, replicate 2

O=C(NCCNCC(O)COc1ccc(O)cc1)N1CCOCC1.O=C(NCCNCC(O)COc1ccc(O)cc1)N1CCOCC1.O=C(O)/C=C/C(=O)O (stereo unspecified) [XAMOTEROL FUMARATE]
Population Apoptotic (%) [1]: 39% | Population Fragmented Nuclei (%) [1]: 5% | Population Healthy Nuclei (%) [1]: 79% | Population Hoechst High Intensity Objects (%) [1]: 4% | Population Membrane Permeable-Phenotype (%) [1]: 0% | Population Mitochondria Different-Phenotype (%) [1]: 39% | Population Mitotic Cells (%) [1]: 60% | Population Normal (%) [1]: 95% | Population Pyknosed Nuclei (%) [1]: 14% | Population Tubulin-Different-Phenotype (%) [1]: 26% | Total Cell Count [1]: 339 | Population Apoptotic (%) [2]: 60% | Population Healthy Nuclei (%) [2]: 76% | Population Hoechst High Intensity Objects (%) [2]: 14% | Population Mitochondria Different-Phenotype (%) [2]: 57% | Population Mitotic Cells (%) [2]: 39% | Population Normal (%) [2]: 85% | Population Pyknosed Nuclei (%) [2]: 17% | Population Tubulin-Different-Phenotype (%) [2]: 21% | Total Cell Count [2]: 271 | Population Apoptotic (%) [3]: 35% | Population Fragmented Nuclei (%) [3]: 7% | Population Healthy Nuclei (%) [3]: 83% | Population Hoechst High Intensity Objects (%) [3]: 6% | Population Membrane Permeable-Phenotype (%) [3]: 0% | Population Mitochondria Different-Phenotype (%) [3]: 39% | Population Mitotic Cells (%) [3]: 65% | Population Normal (%) [3]: 93% | Population Pyknosed Nuclei (%) [3]: 8% | Population Tubulin-Different-Phenotype (%) [3]: 19% | Total Cell Count [3]: 499 | Population Apoptotic (%) [4]: 29% | Population Fragmented Nuclei (%) [4]: 4% | Population Healthy Nuclei (%) [4]: 86% | Population Hoechst High Intensity Objects (%) [4]: 5% | Population Mitochondria Different-Phenotype (%) [4]: 62% | Population Mitotic Cells (%) [4]: 70% | Population Normal (%) [4]: 94% | Population Pyknosed Nuclei (%) [4]: 9% | Population Tubulin-Different-Phenotype (%) [4]: 23% | Total Cell Count [4]: 406 | Population Apoptotic (%) [5]: 26% | Population Fragmented Nuclei (%) [5]: 8% | Population Healthy Nuclei (%) [5]: 78% | Population Hoechst High Intensity Objects (%) [5]: 6% | Population Membrane Permeable-Phenotype (%) [5]: 0% | Population Mitochondria Different-Phenotype (%) [5]: 18% | Population Mitotic Cells (%) [5]: 73% | Population Normal (%) [5]: 93% | Population Pyknosed Nuclei (%) [5]: 12% | Population Tubulin-Different-Phenotype (%) [5]: 17% | Total Cell Count [5]: 475 | Population Apoptotic (%) [6]: 45% | Population Fragmented Nuclei (%) [6]: 9% | Population Healthy Nuclei (%) [6]: 80% | Population Hoechst High Intensity Objects (%) [6]: 13% | Population Mitochondria Different-Phenotype (%) [6]: 38% | Population Mitotic Cells (%) [6]: 54% | Population Normal (%) [6]: 86% | Population Pyknosed Nuclei (%) [6]: 10% | Population Tubulin-Different-Phenotype (%) [6]: 15% | Total Cell Count [6]: 366 | Population Apoptotic (%) [7]: 21% | Population Fragmented Nuclei (%) [7]: 9% | Population Healthy Nuclei (%) [7]: 79% | Population Hoechst High Intensity Objects (%) [7]: 5% | Population Membrane Permeable-Phenotype (%) [7]: 0% | Population Mitochondria Different-Phenotype (%) [7]: 25% | Population Mitotic Cells (%) [7]: 78% | Population Normal (%) [7]: 94% | Population Pyknosed Nuclei (%) [7]: 11% | Population Tubulin-Different-Phenotype (%) [7]: 12% | Total Cell Count [7]: 632 | Population Apoptotic (%) [8]: 33% | Population Fragmented Nuclei (%) [8]: 7% | Population Healthy Nuclei (%) [8]: 85% | Population Hoechst High Intensity Objects (%) [8]: 4% | Population Mitochondria Different-Phenotype (%) [8]: 42% | Population Mitotic Cells (%) [8]: 66% | Population Normal (%) [8]: 95% | Population Pyknosed Nuclei (%) [8]: 7% | Population Tubulin-Different-Phenotype (%) [8]: 17% | Total Cell Count [8]: 542 | Population Apoptotic (%) [9]: 21% | Population Fragmented Nuclei (%) [9]: 14% | Population Healthy Nuclei (%) [9]: 77% | Population Hoechst High Intensity Objects (%) [9]: 2% | Population Membrane Permeable-Phenotype (%) [9]: 2% | Population Mitochondria Different-Phenotype (%) [9]: 11% | Population Mitotic Cells (%) [9]: 78% | Population Normal (%) [9]: 97% | Population Pyknosed Nuclei (%) [9]: 7% | Population Tubulin-Different-Phenotype (%) [9]: 9% | Total Cell Count [9]: 918 | Population Apoptotic (%) [10]: 41% | Population Fragmented Nuclei (%) [10]: 11% | Population Healthy Nuclei (%) [10]: 81% | Population Hoechst High Intensity Objects (%) [10]: 4% | Population Membrane Permeable-Phenotype (%) [10]: 0% | Population Mitochondria Different-Phenotype (%) [10]: 18% | Population Mitotic Cells (%) [10]: 58% | Population Normal (%) [10]: 95% | Population Pyknosed Nuclei (%) [10]: 6% | Population Tubulin-Different-Phenotype (%) [10]: 10% | Total Cell Count [10]: 526 | Population Apoptotic (%) [11]: 17% | Population Fragmented Nuclei (%) [11]: 15% | Population Healthy Nuclei (%) [11]: 79% | Population Hoechst High Intensity Objects (%) [11]: 0% | Population Membrane Permeable-Phenotype (%) [11]: 1% | Population Mitochondria Different-Phenotype (%) [11]: 13% | Population Mitotic Cells (%) [11]: 82% | Population Normal (%) [11]: 99% | Population Pyknosed Nuclei (%) [11]: 5% | Population Tubulin-Different-Phenotype (%) [11]: 6% | Total Cell Count [11]: 1116 | Population Apoptotic (%) [12]: 25% | Population Fragmented Nuclei (%) [12]: 16% | Population Healthy Nuclei (%) [12]: 77% | Population Hoechst High Intensity Objects (%) [12]: 2% | Population Membrane Permeable-Phenotype (%) [12]: 0% | Population Mitochondria Different-Phenotype (%) [12]: 16% | Population Mitotic Cells (%) [12]: 74% | Population Normal (%) [12]: 97% | Population Tubulin-Different-Phenotype (%) [12]: 10% | Total Cell Count [12]: 827
